Measurements taken from ChEMBL document CHEMBL1125497, “Synthesis and anticonvulsant activity of enaminones” (J Med Chem, 1992).

Legend:
[1] = tested on: Rattus norvegicus; experiment: Average seizure score for the rat cornea 0.5 hr after peroral administration of 30 mg/kg of compound; assay type: functional; conditions: route oral
Summary of the method: (§1)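 Sprague-Dawley rats (85–95 g initial) were kindled with 4 s, 8 mA corneal stimulations (butacaine anesthesia) to 10 consecutive stage 5 seizures. After a vehicle shock and a 2-day shock-free period, test drug was given ip or po and a single shock applied at time of peak effect. Seizures were scored on a modified Racine 0–5 scale. ED50 is the dose reducing severity by 50% (Litchfield–Wilcoxon).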

[2] = Antiepileptic activity in male CF1 mice 4 hr after administration measured in maximum electroshock seizure(MES) test at a dose of 300 mg/kg (no. of animals treated /protected); activity value is 1/1; assay type: functional, Mus musculus
[3] = Antiepileptic activity in male CF1 mice 0.5 hr after oral administration measured in neurological toxicity (Tox) test at a dose of 10 mg/kg (no. of animals treated /protected); activity value is 0/4; assay type: functional, Mus musculus
[4] = Antiepileptic activity in male CF1 mice 0.50 hours after oral administration measured in neurological toxicity (Tox) test at a dose of 6 mg/kg (no. of animals treated /protected); activity value is 0/4; assay type: functional, Mus musculus
[5] = Antiepileptic activity in male CF1 mice 1.00 hours after oral administration measured in neurological toxicity (Tox) test at a dose of 6 mg/kg (no. of animals treated /protected); activity value is 0/4; assay type: functional, Mus musculus
[6] = Antiepileptic activity in male CF1 mice 1 hr after oral administration measured in maximum electroshock seizure(MES) test at a dose of 10 mg/kg; activity value is 4/4; assay type: functional, Mus musculus
[7] = Antiepileptic activity in male CF1 mice 30 min after administration measured in maximum electroshock seizure(MES) test at a dose of 100 mg/kg (no. of animals treated /protected); activity value is 3/3; assay type: functional, Mus musculus
[8] = tested on: Rattus norvegicus; experiment: Per oral dose (30 mg/Kg) reducing rat corneal kindling 0.5 hr after administration.; assay type: functional; summary of the method: as §1
[9] = Antiepileptic activity in male CF1 mice 4 hr after oral administration measured in maximum electroshock seizure(MES) test at a dose of 50 mg/kg (no. of animals treated /protected); activity value is 2/4; assay type: functional, Mus musculus
[10] = Dose showing neurotoxicity in 50% of the at the time of peak neurotoxic effect in CF1 MICE after ip administration.; assay type: functional; conditions: Mus musculus
Summary of the method: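 Phase II quantification in CF1 male mice (ca. 24–34 g), dosing ip or po in 0.5% methylcellulose suspension. ED50 is protection from tonic hind limb extension in MES. TD50 is rotorod neurotoxicity. Both were read at time of peak effect and derived by Litchfield–Wilcoxon with 95% confidence limits.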

[11] = Antiepileptic activity in male CF1 mice 0.5 hr after oral administration measured in maximum electroshock seizure(MES) test at a dose of 50 mg/kg (no. of animals treated /protected); activity value is 4/4; assay type: functional, Mus musculus
[12] = tested on: Rattus norvegicus; experiment: Per oral dose (75 mg/Kg) reducing rat corneal kindling 0.5 hr after administration.; assay type: functional; summary of the method: as §1
[13] = Protective index was measured as TD50/MES ED50 in mice on po administration; assay type: ADME, organism-based; conditions: mouse, in vivo, read-out: PI
Summary of the method: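 Male CF1 mice (ca. 24–34 g) dosed orally with 0.5% methylcellulose suspension. MES ED50 (protection of 50% from tonic hind limb extension) and rotorod TD50, each determined at time of peak effect by Litchfield and Wilcoxon. PI = TD50/MES ED50.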

Compound | Average seizure score [1] | Activity [2] | Activity [3] | Activity [4] | Activity [5] | Activity [6] | Activity [7] | Reduction [8] [%] | Activity [9] | ED50 [10] [mg/kg] | Activity [11] | Reduction [12] [%] | selectivity ratio [13]
COC(=O)C1C(=O)C=C(Nc2ccc(Cl)cc2)CC1C (stereo not drawn) | 3 | 1 | 0 | 0 | 0 | 4 | 3 | 40 | – | – | – | – | –
COC(=O)C1C(=O)C=C(NCc2ccccc2)CC1C (stereo not drawn) | – | – | – | – | – | – | – | – | 2 | > 500 | 4 | 47 | > 3.1
